Test results: ChEMBL document CHEMBL1145533, “Antimicrobial activities of ceragenins against clinical isolates of resistant Staphylococcus aureus” (2007)
≈ marks a conversion by molar mass, not a printed value.

How the values were obtained:
Staphylococcus aureus [1] = experiment: Antimicrobial activity against glycopeptide-intermediate Staphylococcus aureus by broth microdilution technique after 24 hrs; assay type: functional
How it was run: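 CLSI broth microdilution MIC and MBC in duplicate. Mueller-Hinton broth supplemented with Mg 12.5 mg/liter and Ca 25 mg/liter (Ca 50 mg/liter for daptomycin). Inoculum 5 × 10⁵ CFU/ml, 24 h at 35°C, tested up to 32.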

Staphylococcus aureus [2] = experiment: Antimicrobial activity against heterogeneous glycopeptide-intermediate Staphylococcus aureus by broth microdilution technique after 24 hrs; assay type: functional
How it was run: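 CLSI broth microdilution in Mueller-Hinton broth with Mg 12.5 mg/liter and Ca 25 mg/liter. […] MBC determined as well. hVISA isolates were identified by subpopulation analysis.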

Staphylococcus aureus [3] = experiment: Antibacterial activity against Staphylococcus aureus Mu3 assessed as bacterial density after 24 hrs by time-kill curve analysis; assay type: functional
How it was run: (§1)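 Time-kill in triplicate in Mueller-Hinton broth supplemented with Mg 12.5 mg/liter and Ca 25 mg/liter. Agent at 0.5×, 1×, 4× and 10× MIC. Starting inocula 5 × 10⁵ (about 6 log₁₀) or 1 × 10⁸ to 1 × 10⁹ CFU/ml. Samples at 0, 1, 4, 8 and 24 h, serially diluted in cold 0.9% NaCl or filtered to remove carryover. Counted by spiral plating on trypticase soy agar; detection limit 2 log₁₀ CFU/ml. Bactericidal = 99.9% kill.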

Staphylococcus aureus [4] = experiment: Post antibiotic effect on vancomycin-resistant Staphylococcus aureus PA after 0.5 hrs; assay type: functional, organism-based
How it was run: (§2)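 Cultures exposed for 0.5 h at 1×, 2× and 4× MIC, then drug removed by washing, dilution, filtration or inactivation. PAE = T − C, where each is the time for counts to rise 1 log10 above the count right after drug removal, for treated (T) and untreated control (C) cultures.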

Staphylococcus aureus [5] = experiment: Antibacterial activity against Staphylococcus aureus Mu3 assessed as bacterial density after 8 hrs by time-kill curve analysis; assay type: functional; how it was run: as §1
Staphylococcus aureus [6] = experiment: Antibacterial activity against Staphylococcus aureus Mu50 assessed as bacterial density after 24 hrs by time-kill curve analysis; assay type: functional
How it was run: (§3)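 Time-kill in Mueller-Hinton broth with Mg 12.5 mg/liter and Ca 25 mg/liter, run in triplicate. Drug at 0.5×, 1×, 4× and 10× MIC. Starting inocula ~6 log10 CFU/ml (5 × 10⁵ to 10⁶) or 8–9 log10 CFU/ml. Samples taken at 0, 1, 4, 8 and 24 h, diluted in cold 0.9% NaCl (filtered if carryover was possible), then spiral plated. Detection limit 2 log10 CFU/ml. Bactericidal = 99.9% kill.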

Staphylococcus aureus [7] = experiment: Bactericidal killing activity against Staphylococcus aureus Mu3 at 4 times MIC; assay type: functional; how it was run: as §1
Staphylococcus aureus [8] = experiment: Bactericidal killing activity of vancomycin-intermediate Staphylococcus aureus at 10 times MIC by time kill curve analysis; assay type: functional; how it was run: as §1
Staphylococcus aureus [9] = experiment: Bactericidal killing activity against Staphylococcus aureus Mu50 at 4 times MIC; assay type: functional; how it was run: as §3
Staphylococcus aureus [10] = experiment: Bactericidal killing activity of vancomycin-resistant Staphylococcus aureus by time kill curve analysis; assay type: functional, organism-based; how it was run: as §3
Staphylococcus aureus [11] = experiment: Post antibiotic effect on Staphylococcus aureus Mu3 after 0.5 hrs; assay type: functional, organism-based
How it was run: (§4)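 Exposure for 0.5 h at 1×, 2× and 4× MIC, then rapid drug removal by washing, dilution, filtration or inactivation. PAE = T − C: time for treated culture to rise 1 log₁₀ CFU/ml after removal, minus the same for an untreated control. Reported as average ± standard deviation.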

Staphylococcus aureus [12] = experiment: Post antibiotic effect on Staphylococcus aureus Mu50 after 0.5 hrs; assay type: functional, organism-based; how it was run: as §4
Staphylococcus aureus [13] = experiment: Bactericidal killing activity against Staphylococcus aureus Mu3 at 10 times MIC; assay type: functional; how it was run: as §3
Staphylococcus aureus [14] = experiment: Bactericidal killing activity against Staphylococcus aureus Mu3 at 0.5 times MIC; assay type: functional; how it was run: as §1
Staphylococcus aureus [15] = experiment: Bactericidal killing activity against 8 to 9 log10 CFU/ml Staphylococcus aureus Mu50 at 4 times MIC by time-kill curve analysis; assay type: functional; how it was run: as §1
Staphylococcus aureus [16] = experiment: Bactericidal killing activity against 8 to 9 log10 CFU/ml Staphylococcus aureus Mu3 at MIC by time-kill curve analysis; assay type: functional; how it was run: as §3
Staphylococcus aureus [17] = experiment: Bactericidal killing activity against 6 log10 CFU/ml Staphylococcus aureus Mu3 at MIC by time-kill curve analysis; assay type: functional; how it was run: as §1
Staphylococcus aureus [18] = experiment: Bactericidal killing activity of heterogenous vancomycin-intermediate Staphylococcus aureus by time kill curve analysis; assay type: functional, organism-based; how it was run: as §1
Staphylococcus aureus [19] = experiment: Antibacterial activity against Staphylococcus aureus Mu50 assessed as bacterial density after 8 hrs by time-kill curve analysis; assay type: functional; how it was run: as §3
Staphylococcus aureus [20] = experiment: Bactericidal killing activity of vancomycin-intermediate Staphylococcus aureus by time kill curve analysis; assay type: functional, organism-based; how it was run: as §1
Staphylococcus aureus [21] = experiment: Bactericidal killing activity of heterogenous vancomycin-intermediate Staphylococcus aureus at 10 times MIC by time kill curve analysis; assay type: functional; how it was run: as §1
Staphylococcus aureus [22] = experiment: Post antibiotic effect on vancomycin-resistant Staphylococcus aureus MI after 0.5 hrs; assay type: functional, organism-based; how it was run: as §2
Staphylococcus aureus [23] = experiment: Bactericidal killing activity against Staphylococcus aureus Mu3 at MIC; assay type: functional; how it was run: as §1
Staphylococcus aureus [24] = experiment: Bactericidal killing activity against Staphylococcus aureus Mu50 at MIC; assay type: functional; how it was run: as §3
Staphylococcus aureus [25] = experiment: Bactericidal killing activity against 6 log10 CFU/ml Staphylococcus aureus Mu50 at 4 times MIC by time-kill curve analysis; assay type: functional; how it was run: as §1

For CC(=O)NC[C@H]1CN(c2ccc(N3CCOCC3)c(F)c2)C(=O)O1 [LINEZOLID], the MBC50 (Staphylococcus aureus [1]) was 8 mg/L (≈ 23.7 µM), the MBC90 (Staphylococcus aureus [1]) was 64 mg/L (≈ 190 µM) and the MIC50 (Staphylococcus aureus [2]) was 1 mg/L (≈ 2.96 µM). For the same compound, the MIC90 (Staphylococcus aureus [2]) was 2 mg/L (≈ 5.93 µM).

CN[C@H](CC(C)C)C(=O)N[C@H]1C(=O)N[C@@H](CC(N)=O)C(=O)N[C@H]2C(=O)N[C@H]3C(=O)N[C@H](C(=O)N[C@H](C(=O)O)c4cc(O)cc(O)c4-c4cc3ccc4O)[C@H](O)c3ccc(c(Cl)c3)Oc3cc2cc(c3O[C@@H]2O[C@H](CO)[C@@H](O)[C@H](O)[C@H]2O[C@H]2C[C@](C)(N)[C@H](O)[C@H](C)O2)Oc2ccc(cc2Cl)[C@H]1O [VANCOMYCIN] showed an MBC50 (Staphylococcus aureus [1]) of 8 mg/L (≈ 5.52 µM), an MBC90 (Staphylococcus aureus [1]) of 8 mg/L (≈ 5.52 µM) and an MIC50 (Staphylococcus aureus [2]) of 4 mg/L (≈ 2.76 µM). The MIC90 (Staphylococcus aureus [2]) was 8 mg/L (≈ 5.52 µM).

For CCCCCCCCNCCC[C@@H](C)[C@H]1CC[C@H]2[C@@H]3[C@H](OCCCN)CC4C[C@H](OCCCN)CC[C@]4(C)[C@H]3C[C@H](OCCCN)[C@]12C.Cl.Cl.Cl.Cl (stereo partly drawn), the log10CFU/ml (Staphylococcus aureus [3]) was -3.75, the Post anitbiotic effect (Staphylococcus aureus [4]) was “Dose-dependent effect” and the log10CFU/ml (Staphylococcus aureus [5]) was -3.4. For the same compound, the log10CFU/ml (Staphylococcus aureus [6]) was -3.75, the T99.9% (Staphylococcus aureus [7]) was 4 h and the T99.9% (Staphylococcus aureus [8]) was 1 h. The T99.9% (Staphylococcus aureus [9]) was 4 h, the MBC50 (Staphylococcus aureus [1]) was 1 mg/L and the MBC90 (Staphylococcus aureus [1]) was 1 mg/L. For the same compound, the Activity (Staphylococcus aureus [10]) was “Dose-dependent effect”, the Post anitbiotic effect (Staphylococcus aureus [11]) was “Dose-dependent effect” and the Post anitbiotic effect (Staphylococcus aureus [12]) was “Dose-dependent effect”. For the same compound, the T99.9% (Staphylococcus aureus [13]) was 1 h, the T99.9% (Staphylococcus aureus [14]) was 24 h and the T99.9% (Staphylococcus aureus [15]) was “>=24 hr”. The T99.9% (Staphylococcus aureus [16]) was “>=24 hr”, the T99.9% (Staphylococcus aureus [17]) was 8 h and the Activity (Staphylococcus aureus [18]) was “Dose-dependent effect”. The log10CFU/ml (Staphylococcus aureus [19]) was -3.4, the Activity (Staphylococcus aureus [20]) was “Dose-dependent effect” and the T99.9% (Staphylococcus aureus [21]) was 1 h. For the same compound, the Post anitbiotic effect (Staphylococcus aureus [22]) was “Dose-dependent effect”, the T99.9% (Staphylococcus aureus [23]) was 8 h and the T99.9% (Staphylococcus aureus [24]) was 8 h. It also gave a T99.9% (Staphylococcus aureus [25]) of 4 h, an MIC50 (Staphylococcus aureus [2]) of 1 mg/L and an MIC90 (Staphylococcus aureus [2]) of 1 mg/L.

For C[C@H](CCCO)[C@H]1CC[C@H]2[C@@H]3[C@H](OCCCN)CC4C[C@H](OCCCN)CC[C@]4(C)[C@H]3C[C@H](OCCCN)[C@]12C.Cl (stereo partly drawn), the MBC50 (Staphylococcus aureus [1]) was 8 mg/L, the MBC90 (Staphylococcus aureus [1]) was 8 mg/L and the MIC50 (Staphylococcus aureus [2]) was 4 mg/L. The MIC90 (Staphylococcus aureus [2]) was 8 mg/L.

Compound CCCCCCCCCC(=O)N[C@@H](Cc1c[nH]c2ccccc12)C(=O)N[C@H](CC(N)=O)C(=O)N[C@@H](CC(=O)O)C(=O)N[C@@H]1C(=O)NCC(=O)N[C@@H](CCCN)C(=O)N[C@@H](CC(=O)O)C(=O)N[C@H](C)C(=O)N[C@@H](CC(=O)O)C(=O)NCC(=O)N[C@H](CO)C(=O)N[C@@H]([C@H](C)CC(=O)O)C(=O)N[C@@H](CC(=O)c2ccccc2N)C(=O)O[C@@H]1C has an MBC50 (Staphylococcus aureus [1]) of 0.5 mg/L (≈ 0.309 µM), an MBC90 (Staphylococcus aureus [1]) of 1 mg/L (≈ 0.617 µM) and an MIC50 (Staphylococcus aureus [2]) of 0.5 mg/L (≈ 0.309 µM). The MIC90 (Staphylococcus aureus [2]) was 1 mg/L (≈ 0.617 µM).
